Ecoli rRNA inh: reduced GFP signal of wild-type E. coli, primary screen, bacterial rRNA inhibitor project, GFP/RFP fluorescence, OD600, single point. E. coli WT GFP vs humanized-ribosome RFP mutants, 24 h; stronger effect = lower value; DMSO median 0, no signal -100. AID 720706, 2013. hit rate 1.6% among 350,000. GFP signal change (wild-type ribosome), % (test concentration not listed);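 active = significant combined selectivity score with lowered wild-type GFP, culture density cut under 30%, mutant RFP and density less affected; inactive = any of these conditions unmet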
Mot1-301 SUMO: yeast Mot1-301 growth rescue at high temperature, primary screen, SUMOylation pathway inhibitor project, S. cerevisiae, ATP luminescence, 38.5C | S. cerevisiae Mot1-301 growth rescue; percent above DMSO median, 100 means doubled | hit rate 1% among 320,000 | growth rescue, % at 18.8 µM;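 active = every valid replicate shows activation above 250% relative to neutral control wells; inactive = the rest, any valid replicate at or below 250%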;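 also: OY570 slx delta 5 strain wells were the positive control but not used for scaling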
Cneo AK release: Cryptococcus neoformans cell lysis inducers, primary screen, AK release luminescence, single concentration; hit rate 0.2% among 360,000; C. neoformans lysis, adenylate kinase release luminescence, 4 h; normalised: neutral wells 0, clomiphene wells 100; lysis activity, % at 15 µM;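 active = mean lysis activity across replicates of at least 80%, whatever share of replicates individually reach that level; inactive = mean lysis activity below 80%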
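Signal: Adenylate kinase release luminescence | Assay system: Log-phase Cryptococcus neoformans yeast cells | Input: Cells at 5 × 10^6 per mL | Buffer or medium: Fresh YPD growth medium | Compound: Single dose | Schedule: Static 4 h at 37 °C with compound, 1 h detection | Controls: Clomiphene | Read-out: Luminescence rise reflecting yeast cell lysis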
PglD DTNB: C. jejuni PglD acetyltransferase inhibitors, primary screen, biochemical, DTNB colorimetric, single point | UDP-N-acetylbacillosamine N-acetyltransferase PglD (Campylobacter jejuni) | AID 602405, 2012 | purified PglD enzyme, DTNB colorimetric CoA detection | hit rate 0.098% among 360,000 | inhibition, % at 12.5 µM; in the data active = inhibition above about 16%, passing the limit was not always enough
CR mimetic SO: reduction of superoxide in aged yeast, primary screen, HTS; hit rate 0.18% among 330,000; S. cerevisiae aged cells, superoxide DHE fluorescence; stronger effect = lower value; superoxide response (% of plate mean), % at 10 µM; AID 2690, 2010;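 active = superoxide response under a set limit, about three screen SD below normal, cut at about 65% in these data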;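 also: yeast aged for seven days with compound at 30 °C before DHE staining; 100% = average MFI of all compound-treated wells on the plate with controls excluded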
PglD inh SP: PglD acetyltransferase inhibitors, confirmation, biochemical, DTNB absorbance, single point, cherry-picked samples; shares compounds with PglD DTNB; Purified C. jejuni PglD, DTNB absorbance 412 nm; inhibition, % at 20 µM; 320 tested, under 10 active; AID 743156, 2013;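 active = mean inhibition across replicates of at least 20% with every single replicate also at 20% or more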;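 also: initial rate of CoA release by acetyl transfer from AcCoA to the UDP-4-amino sugar; 0% = median of neutral control wells and 100% = median of positive control wells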
* hit, by the source's call; . = no result given. An excerpt weighted towards active compounds, which were near 2.2% of everything screened.

SMILES	Ecoli rRNA inh	Mot1-301 SUMO	Cneo AK release	PglD DTNB	CR mimetic SO	PglD inh SP
COCC(=O)NCCNc1nc2ccc(C)cc2cc1C	.	41	1	41*	104	-3
O=C1CSC(c2cccnc2)N1Cc1cccnc1 (stereo not given)	12	10	-1	23*	99	11
O=C(NC1CCCCC1)C(c1cccs1)N(C(=O)c1ccccn1)c1ccccc1 (stereo not given)	10	1	2	-13	104	.
COC(=O)c1c(C(=O)OC)c(C)n(Cc2cccnc2)c1C	.	36	0	31*	109	-2
CC(=O)Nc1ccc2c(c1)C(=O)N(C)[C@H]1CC[C@H](CC(=O)Nc3ccc(C)cc3)O[C@@H]1CO2	-7	.	2	-3	.	.
C[C@H](CO)N1C[C@H](C)[C@@H](CN(C)C(=O)c2ccncc2)OCCCC[C@H](C)Oc2ccc(NC(=O)c3ccncc3)cc2C1=O	0	.	1	-3	.	.
CC(C)c1ccc(/C=C2\SC(N3CCCC3)=NC2=O)cc1	.	-11	.	.	109	.
CC1=C(C(=O)OCc2ccccc2)C(/C=C/c2ccccc2)NC(=S)N1 (stereo not given)	.	178	3	21*	100	-1
COc1ccc2c3c(n(C)c2c1)[C@@H](CO)N(Cc1ccncc1)CC31CCN(C(=O)NC(C)C)CC1	2	.	.	.	.	.
C[C@@H]1CN([C@@H](C)CO)C(=O)Cc2cc(NC(=O)Nc3ccc(C(F)(F)F)cc3)ccc2O[C@@H]1CN(C)Cc1ccncc1	-19	.	3	4	.	.
O=C(CNC(=O)c1ccco1)Nc1ccc(N2CCCCCC2)cc1	.	-7	-1	24*	99	-4
CCc1ccc(N=C2NC(=O)/C(=C/c3cc(Br)c(OCC(=O)O)c(OC)c3)S2)cc1	-6	7	-1	27*	97	20*
CSCC[C@H](NC(=O)COc1cc2c(c3oc(=O)c(C)c(C)c13)CCC(C)(C)O2)C(=O)O	-6	-7	4	27*	90	-1
O=C(COc1ccccc1)N1CCN(c2nnc(-c3ccccc3)c3ccccc23)CC1	.	14	1	-9	93	.
COc1ccc(-c2cc(=O)oc3cc(OC(C)C(=O)NC(Cc4c[nH]c5ccc(O)cc45)C(=O)O)ccc23)cc1 (stereo not given)	.	-13	0	4	79	.
COc1ccc(N(CC(=O)Nc2cccc(C(C)=O)c2)S(=O)(=O)c2ccc(NC(C)=O)cc2)cc1	-22	124	0	77*	100	2
Cc1ccc(C2=CC(C)(c3ccc(C)cc3)Nc3nc(C(F)(F)F)nn32)cc1 (stereo not given)	2	3	-2	-5	108	.
CCOC(=O)NC(=S)Nc1cccc(C)n1	.	.	-1	4	.	.
CCOc1ccc(-c2n[nH]c(C(=O)NN)c2C)cc1	4	0	-2	83*	94	-6
CC1CCCN(S(=O)(=O)c2ccc(Cl)s2)C1 (stereo not given)	8	85	-5	26*	98	12
N#CC1=C(N)Oc2cc(N)ccc2C1c1cccc(F)c1 (stereo not given)	16	-7	-1	72*	99	1
C[C@H](NC(=O)C[C@H]1CC[C@H]2[C@@H](COC[C@H](O)CN2C(=O)Nc2ccccc2)O1)c1ccccc1	1	.	48	0	.	.
CC(C)NC(=O)Nc1ccc2c(c1)C(=O)N([C@H](C)CO)C[C@H](C)[C@@H](CN(C)S(=O)(=O)c1cn(C)cn1)OCCCC[C@@H](C)O2	9	.	-3	0	.	.
C[C@@H]1CN([C@@H](C)CO)S(=O)(=O)c2ccc(C3=CCCC3)cc2O[C@@H]1CN(C)C	0	.	48	7	.	.
CC(C)c1cccc(-c2csc(C(C)(O)c3ccc(F)c(F)c3)n2)c1 (stereo not given)	-4	.	0	24*	.	3
SMILES	Ecoli rRNA inh	Mot1-301 SUMO	Cneo AK release	PglD DTNB	CR mimetic SO	PglD inh SP
CCOC(=O)c1[nH]c(C)c(C)c1C	.	-17	-2	25*	94	-1
CC(=NNC(=O)c1ccncc1)c1ccc(O)cc1O	-16	.	0	2	.	.
CC1Cc2ccccc2N1C(=O)c1ccc(N2CCCC2)c([N+](=O)[O-])c1 (stereo not given)	-33	93	2	22*	82	7
C[C@@H]1CCCCO[C@H](CN(C)C(=O)Nc2cccc3ccccc23)[C@@H](C)CN([C@@H](C)CO)C(=O)c2cc(NC(=O)c3ccccc3)ccc2O1	6	.	-6	0	.	.
O=S(=O)(Nc1ccc(Cl)cc1)c1cccc2nsnc12	-14	-21	-6	21*	116	-5
CC(=O)Nc1cccc2c1O[C@H](CN(C)C(=O)OC(C)(C)C)[C@H](C)CN(C)C2=O	1	.	.	.	.	.
Cn1c(CO)cnc1S(=O)(=O)Cc1ccc(Cl)cc1	10	28	-3	-1	92	.
CC(C)Cc1ccc(/C=C/C(=O)N2CCCCC2)cc1	2	33	.	.	94	.
O=C(Nc1ccccc1)c1ccc(S(=O)(=O)NCC2CCCO2)cc1 (stereo not given)	.	-1	-5	8	139	.
C/C=C/c1ccc([C@H]2[C@H](CO)N3C(=O)CN(C(=O)Nc4ccc(F)cc4)C[C@@H]23)cc1	5	.	.	.	.	.
C[C@H](CO)N1C[C@H](C)[C@H](CN(C)Cc2ccc(C(=O)O)cc2)Oc2c(cccc2N(C)C)C1=O	3	.	-7	-1	.	.
Cc1ccc(CCC(=O)Nc2ccc(N(C)C)cc2)o1	9	23	0	83*	99	-3
Cc1ccccc1-c1nc(-c2ccc(NC(=O)c3ccc(Br)o3)cc2)no1	.	-13	-7	31*	126	2
COc1cc(C(=O)Nc2nnc(C(F)(F)F)s2)c([N+](=O)[O-])cc1OC	0	9	1	43*	101	2
CCSC1=NCN(CCCC(=O)O)CN1	.	5	0	20*	82	-2
O=C(CN1CCCCC1)Nc1ccc(NC(=O)c2ccccc2Cl)cc1Cl	-32	2	-1	20*	94	-2
COc1ccc(OC)c(C(=O)CN2CCN(S(=O)(=O)c3ccc(Br)cc3)CC2)c1	.	10	8	21*	109	3
CCCN1C[C@H](C)[C@@H](OC)CN(C)C(=O)c2ccc(NC(=O)c3cccc(F)c3)cc2OC[C@H]1C	-3	.	1	-1	.	.
Cc1ccccc1Cn1c(=O)n(Cc2ccco2)c(=O)c2ccccc21	.	5	-3	42*	118	7
O=[N+]([O-])c1ccc(-c2ccn[nH]2)o1	-57	24	.	.	115	.
CCOC(=O)c1ccc(NC(=S)N2CCC(O)CC2)cc1	-2	10	3	24*	111	6
